Laboratory results reported in ChEMBL document CHEMBL3351845, “Synthesis and in vitro stability of amino acid prodrugs of 6-β-naltrexol for microneedle-enhanced transdermal delivery” (Bioorg Med Chem Lett, 2014).

Columns and labels:
[1] = Stability in pH 5.0 0.3 M acetate buffer assessed as time duration in which 90% produg stability at 1 mg by HPLC method; format: physicochemical; details: in vitro
Outline: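 Roughly 1 mg prodrug was added to 10 mL of 0.3 M acetate buffer, pH 5.0, thermostated at 32 °C, then vortexed 1 min and filtered through 0.45 μm nylon. Degradation was followed over time by C-8 reversed-phase HPLC with UV at 215 or 278 nm, mobile phase 70:30 ACN:aqueous TFA/octane sulfonate, pH 3.0. t90 is the time to 10% loss; runs in duplicate.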

[2] = Half life in pH 7.4 25 mM HEPES buffered Hank's balanced salt solution at assessed as prodrug hydrolysis 1 mg by HPLC method; format: physicochemical; details: buffer
Outline: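 About 1 mg prodrug went into 10 mL of 25 mM HEPES-buffered Hanks' balanced salt solution, pH 7.4, held at 37 °C. The mixture was vortexed 1 min and filtered through 0.45 μm nylon. Samples were run by reversed-phase C-8 HPLC with UV at 215 or 278 nm, mobile phase 70:30 ACN:aqueous 0.1% TFA/0.065% octane sulfonate, pH 3.0. Half-life was read from pseudo-first-order hydrolysis; duplicate runs.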

Plasma = test: Half life in 50% human plasma in presence of 50% PBS buffer assessed prodrug hydrolysis by HPLC method; format: ADME, cell-free
Outline: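 Each prodrug was made up as a DMSO stock, and 40.0 μL was added to 760.0 μL of 50% human plasma in 50% PBS (pH 7.4), pre-warmed to 37 °C. Aliquots taken at set times got salicylamide internal standard, were vortexed, centrifuged, dried under N2, and taken up in methanol/0.04% HFBA. Analysis used gradient HPLC on a phenyl column against an eight-point calibration. Kapp came from log(AUC prodrug/AUC IS) versus time; n=3, mean ± SD.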

[3] = Solubility in pH 7.4 25 mM HEPES buffered Hank's balanced salt solution by HPLC method; format: physicochemical; details: buffer

Row | Compound | Time [1] | t1/2 [2] | t1/2 (Plasma) | solubility [3]
1 | NCCC(=O)O[C@@H]1CC[C@@]2(O)[C@H]3Cc4ccc(O)c5c4[C@@]2(CCN3CC2CC2)[C@H]1O5 | 5.6 days | 12 h | – | –
2 | C[C@H](N)C(=O)O[C@@H]1CC[C@@]2(O)[C@H]3Cc4ccc(O)c5c4[C@@]2(CCN3CC2CC2)[C@H]1O5 | 0.412 days | – | – | –
3 | O=C(O[C@@H]1CC[C@@]2(O)[C@H]3Cc4ccc(O)c5c4[C@@]2(CCN3CC2CC2)[C@H]1O5)[C@@H]1CCCN1 | 0.217 days | – | – | –
4 | CC(C)C[C@H](N)C(=O)O[C@@H]1CC[C@@]2(O)[C@H]3Cc4ccc(O)c5c4[C@@]2(CCN3CC2CC2)[C@H]1O5 | 0.9 days | – | – | –
5 | CC(C)[C@H](N)C(=O)O[C@@H]1CC[C@@]2(O)[C@H]3Cc4ccc(O)c5c4[C@@]2(CCN3CC2CC2)[C@H]1O5 | 5.2 days | 11.5 h | 18.2 h | –
6 | CCC(C)[C@H](N)C(=O)O[C@@H]1CC[C@@]2(O)[C@H]3Cc4ccc(O)c5c4[C@@]2(CCN3CC2CC2)[C@H]1O5 (some centres not stated) | 14 days | 22 h | 31.2 h | Insoluble
